The labels stand for the following.
B1: tRNA (parent)
chain: GUUCCGUUGGCGUAAUGGUAACGCGUCUCCCUCCUAAGGAGAAGACUGCGGGUUCGAGUCCCGUACGGAACG

This sample holds only a part of the variants without activity.

We go through 38 variants from the RNAGym collection of RNA variant scans (doi:10.1126/science.aae0568).

In the data set the parent is B1. In words: yeast fitness relative to wild type (ratio to wild type); higher = fitter; tRNA-Arg(CCU), competitive growth, 37 C, YPD. An outline of the steps: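 Genotype frequency changes were the basis for Darwinian fitness relative to wild type. The frequencies came from 100-nucleotide paired-end sequencing of gene amplicons from the start population and each end population of pooled yeast strains with tRNA-Arg(CCU) gene variants at the native locus. Competition ran in YPD at 37°C for 24 hours in six replicates, genotypes needed ≥ 100 starting reads, and estimates < 0.5 were set to 0.5.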
Regarding GCUCCGUUGGCGUAAUGGUUACGCGUCUCCCUCCUAAGGAGAAGGCUGCGGGUUCGAGUCCCGUACGGAACG [U2C A20U A45G], the yeast fitness was at most 0.5. On to GCUCCGUUGGCGUGAUGAUAACGCGUCUCCCACCUAAGGAGAAAACUGCGGGUUCCAGUCCCGUACGGAACG [U2C A14G G18A U32A G44A G56C], for which the yeast fitness is at most 0.5.

For GCUCCGUUGGCGUUAUGGUAUCGCGUCUCCCUCCUAAGGAGAAGACUGCGGGUUCGAGUCCCGUACGGAACG [U2C A14U A21U], the yeast fitness turned out to be 0.596. As to GCUCCGUUGGCGUUAUGGUAACGCGUCUCCCUCCUAAGGAGAAGACUGCGGGUUCGAGUCGCGUACGGAGCG [U2C A14U C61G A70G], the yeast fitness was at most 0.5. For GCUCCGUUGGCGUACUGGUAACGCGUCUCCCUCCUAAGGAGAAGACUGCGGGUUGGCGUCCCGUAAGGAACG [U2C A15C C55G A57C C66A] the value was at most 0.5; for GCUCCGUUGGCGUACUGGUAACACGUCUCCGUCCUAAGGAGAAGUCUGCGGGUUCGAGUCCCGUACGGAACG [U2C A15C G23A C31G A45U], 0.61; for GCUCCGUUGGCGUAAUGGUGACGCGUCUCCCUCCUAAGGAGAAGACUGCGGGUUCGAGUCCUGUACGGAACG [U2C A20G C62U], 0.599.

Regarding GCUCCGUUGGCGUAGUGGUAACGCGUCUCCCUCCUAAGGAGAAAACUGCCGGUUCGAGUCCCGUACGGAGCG [U2C A15G G44A G50C A70G], the yeast fitness was at most 0.5. To GCUCCGUUGGCGUAUUGGUUACGCGUCUCCCUCCUAAGGAGAAGACUGCGGGUUCGAGUCCCGUACGGAACG [U2C A15U A20U] belongs at most 0.5; to GCUCCGUUGGCGUAAUGGUCACGCGUCUGCCUCCUCAGGAGAAGACUGCGGCUUCGUGUCCCGUACGGAACG [U2C A20C C29G A36C G52C A57U], at most 0.5.

As for GCUCCGUUGGCGUAUUGGUUACGCGUUUCCCUCCUAAGGAGAAGACUGCGGGUUCGAGUCGCGUACGGAACG [U2C A15U A20U C27U C61G], the yeast fitness is at most 0.5. Turning to GCUCCGUUGGCGUAGUGGUAACGCGUCUCCCUCCUAAGGAGAAGACUGCGGGUUCGAGUCCCGUACGGAACG [U2C A15G], the yeast fitness worked out at 0.91. GCUCCGUUGGCGUGAUGAUAACGCGUCUCCCACCUAAGGAGAAAACUGCGGGUUCGAGUCCCGUACGGAACG [U2C A14G G18A U32A G44A]: the yeast fitness came out at 0.527.

As to GCUCCGUUGGCGUAGUGGAUACGCGUCUCCCUCCUAUGGAGAAGGCGGCGGGUUCGAGUCGCGUACGGAACG [U2C A15G U19A A20U A37U A45G U47G C61G], the yeast fitness is 0.676. As to GCUCCGUUGGCGUAAUGGUGAUGAGUCUCCCUCCUAAGGAGAAGACUGCGGGUUCGAGUCCCGUACGGGACG [U2C A20G C22U C24A A69G], the yeast fitness is at most 0.5. To GCUCCGUUGGCGUGAUGAUAACGCGUCUCCCACCUAAGGAGAAGACUGCGGGUUCGAGUCCCGUAGGGAACG [U2C A14G G18A U32A C66G] belongs at most 0.5; to GCUCCGUUGGCGUGAUGGUAACGCGUCUCCCUCCUAAGGAGAAGACUCCGGGUUCGAGUCCCGUACGGAACG [U2C A14G G48C], 0.709. For GCUCCGUUGGCGUAAUGGUGACGCGUCUCUCUCCUAAGGAGAAGACUGCGGGUUCGAGUCCCGUACGGAACG [U2C A20G C30U] the value was 0.576; for GCUCCGUUGGCGUGAUGAUAACGCGUCUCCCUCCUAAGGAAAAGACUGCGGGUUCGAGUCCCGUACGGCACG [U2C A14G G18A G41A A69C], at most 0.5; for GCUCCGUUGGCGUAAUGGUCACGCGUCUCCCUCCUAAGGAGAAGACUGCGGGUUCGAGUCCCGUUCGGAACG [U2C A20C A65U], 0.641. With GCUCCGUUGGCGUAUCGGUAACCCGUCUCCCUCCUAAGGAGAAGACUGCGGGUUCGAGUCCCGUACGGAACG [U2C A15U U16C G23C], the yeast fitness was at most 0.5. As to GCUCCGUUGGCGUAUUGGUAACGCGUCUCCCUCAUAAGCCGAAGACUGCGGGUUCCAGUCGGGUACGCAACG [U2C A15U C34A G39C A40C G56C C61G C62G G68C], the yeast fitness is at most 0.5. To GCUCCGUUGGCGUACUGGUAACGCGUCUCCCUCCUAAGGAGAAGACUGCGGGUUGGCGUCCCGUACGGAACG [U2C A15C C55G A57C] belongs 0.512; to GCUCCGUUGGCGUAUUGGUAACGCGUCUCCCUCCUAAGGAGAAGAAUGCGGGUUCGAGUCCCGUACGGAACG [U2C A15U C46A], at most 0.5. GCUCCGUUGGCGUGAUAGUAACGCGUCUCCCUCCUAAGGAGAAGAUUGCGGGUUCGAGUACCGUACGGAACG [U2C A14G G17A C46U C60A]: the yeast fitness was at most 0.5. To GCUCCGUUGGCGUACUGGUAACCCGUCUCCAUCCUAAGGAGAAGACUGCGGGUUCGAGUCCCGUACGGAACG [U2C A15C G23C C31A] belongs at most 0.5; to GCUCCGUUGGCGUAGUGGUAACGCGUCUCCCUCCUAAGGAGAAGACUGCGGGUUCGAGUCCCGUACGGCACG [U2C A15G A69C], 0.691. For GCUCCGUUGGCGUUAUGGUAACGCGUCUCCUUCCUAAGGAGAAGACUGCGGGUUCGAGUCCGGUACGGAACG [U2C A14U C31U C62G] the value was at most 0.5; for GCUCCGUUGGCGUAAUGGUUACGCGUCUCCCUCCUAAGGAGAAGACUGCGGGUUCGAGUCCCGUACGGCACG [U2C A20U A69C], 0.636; for GCUCCGUUGGCGUACUGGCAAGGCGUCUCCCUCUUAAGCAGAAGACUGCGGGUUCGAGUCCUGUCCGGAACG [U2C A15C U19C C22G C34U G39C C62U A65C], at most 0.5. To GCUCCGUUGGCGUAAUGGUGACGCGUGUCCCUCCUACCGAGAGGACUGCGGGUUCGAGUCCCGUACGGUACG [U2C A20G C27G A37C G38C A43G A69U] belongs at most 0.5; to GCUCCGUUGGCGUAAUGGUCACGCGUCUCCCUCCUAAGGAGAAGACUGCGGGUUCGAGUCCCGUACGGAACG [U2C A20C], 0.98. As to GCUCCGUUGGCGUAAUGGUGACGCGUCUCCCUCCUAAGGAGAAGACUGCGGGUUCGAGUCCCGUACGGAACG [U2C A20G], the yeast fitness turned out to be 0.98. Regarding GCUCCGUUGGCGUAAUGGUUACGCGUCUCCCUCCUAAGGUGAAGACUGCGGGUUCGAGUCCAGUAAGGAACG [U2C A20U A40U C62A C66A], the yeast fitness is at most 0.5. For GCUCCGUUGGCGUAUUGGUAACGCGUCUCCCUCCUAGGGAGAAGACUGCGGGUUCGAGUCCCGUACGGAACG [U2C A15U A37G] the value was at most 0.5; for GCUCCGUUGGCGUAAUGGUGACGCGUGUCCCUCCUACCGAGAGGACUGCGGGUUAGAGUCCCGUACGGAACG [U2C A20G C27G A37C G38C A43G C55A], at most 0.5. As to GCUCCGUUGGCGUACUGGUCACGCGUCUCCCUCCUAAGGAGAAGACUGCGGGUUCGAGUCCCGUUCGGAACG [U2C A15C A20C A65U], the yeast fitness turned out to be 0.52. For GCUCCGUUGGCGUACUGGUAAAGCGUCUCCUUCCUAAGGAGAAGACUGCGGGUUAGAGUCCCGUACGGAACG [U2C A15C C22A C31U C55A] the value was at most 0.5.
